Assay results reported in ChEMBL document CHEMBL1240409, “Design, synthesis and evaluation of (E)-alpha-benzylthio chalcones as novel inhibitors of BCR-ABL kinase” (Bioorg Med Chem, 2010).
The source made the active and inactive calls. The calls are words filed in the database; no cut-off is given here.

Key:
K562 = test: Growth inhibition of human K562 cells expressing p210Bcr/Abl after 96 hrs by trypan blue exclusion assay; type: functional, cell-based; conditions: K562, 96 h
Summary of the method: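 K562 cells were kept in RPMI with 10% FBS and penicillin–streptomycin at 37 °C under 5% CO2. Cells were seeded at 1 × 10^5 cells/mL with a range of compound concentrations, using DMSO as the negative control. After 96 h, viability was counted by Trypan blue exclusion and expressed as percent of DMSO control to derive GI50.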

DU-145 = test: Growth inhibition of human DU145 cells after 96 hrs by trypan blue exclusion assay; type: functional; conditions: DU-145, 96 h
Bcr/Abl fusion protein [1] = target: T1, Bcr/Abl fusion protein (Homo sapiens, UniProt P00519); test: Inhibition of BCR/ABL p210 autophosphorylation in human K562 cells after 2 hrs by Western blot analysis; type: cell-based
T1 sequence (P00519 whole entry, the tested form may be a part): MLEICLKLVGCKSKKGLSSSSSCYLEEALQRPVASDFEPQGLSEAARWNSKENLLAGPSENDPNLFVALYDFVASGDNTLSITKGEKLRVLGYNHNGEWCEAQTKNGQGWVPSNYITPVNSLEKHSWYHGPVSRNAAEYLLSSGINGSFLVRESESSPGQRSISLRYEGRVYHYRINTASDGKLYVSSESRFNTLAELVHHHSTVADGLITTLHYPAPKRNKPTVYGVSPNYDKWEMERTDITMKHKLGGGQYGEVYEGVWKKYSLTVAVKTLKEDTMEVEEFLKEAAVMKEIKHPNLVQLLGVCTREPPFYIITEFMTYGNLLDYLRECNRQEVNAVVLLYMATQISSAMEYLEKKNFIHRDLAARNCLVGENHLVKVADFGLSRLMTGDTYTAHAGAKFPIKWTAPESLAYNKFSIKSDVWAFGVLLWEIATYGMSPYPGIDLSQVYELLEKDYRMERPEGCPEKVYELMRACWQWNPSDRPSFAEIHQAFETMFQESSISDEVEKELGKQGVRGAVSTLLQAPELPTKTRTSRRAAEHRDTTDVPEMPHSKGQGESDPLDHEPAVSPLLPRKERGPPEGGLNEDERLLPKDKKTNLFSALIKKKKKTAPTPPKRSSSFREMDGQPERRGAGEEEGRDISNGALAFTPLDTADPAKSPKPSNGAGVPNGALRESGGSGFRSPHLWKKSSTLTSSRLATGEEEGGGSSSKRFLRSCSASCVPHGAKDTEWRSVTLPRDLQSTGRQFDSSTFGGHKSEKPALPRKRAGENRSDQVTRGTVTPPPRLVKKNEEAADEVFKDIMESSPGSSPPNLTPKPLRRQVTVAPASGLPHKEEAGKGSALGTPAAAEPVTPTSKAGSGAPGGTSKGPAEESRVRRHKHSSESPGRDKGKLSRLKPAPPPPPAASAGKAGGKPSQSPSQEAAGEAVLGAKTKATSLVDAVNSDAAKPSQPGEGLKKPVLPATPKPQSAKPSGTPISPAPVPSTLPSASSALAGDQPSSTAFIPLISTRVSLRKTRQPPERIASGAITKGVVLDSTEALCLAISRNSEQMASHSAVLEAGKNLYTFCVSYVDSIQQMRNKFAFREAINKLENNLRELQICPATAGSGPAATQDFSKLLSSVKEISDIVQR
T1 sequence (P11274 whole entry, further chain, the tested form may be a part): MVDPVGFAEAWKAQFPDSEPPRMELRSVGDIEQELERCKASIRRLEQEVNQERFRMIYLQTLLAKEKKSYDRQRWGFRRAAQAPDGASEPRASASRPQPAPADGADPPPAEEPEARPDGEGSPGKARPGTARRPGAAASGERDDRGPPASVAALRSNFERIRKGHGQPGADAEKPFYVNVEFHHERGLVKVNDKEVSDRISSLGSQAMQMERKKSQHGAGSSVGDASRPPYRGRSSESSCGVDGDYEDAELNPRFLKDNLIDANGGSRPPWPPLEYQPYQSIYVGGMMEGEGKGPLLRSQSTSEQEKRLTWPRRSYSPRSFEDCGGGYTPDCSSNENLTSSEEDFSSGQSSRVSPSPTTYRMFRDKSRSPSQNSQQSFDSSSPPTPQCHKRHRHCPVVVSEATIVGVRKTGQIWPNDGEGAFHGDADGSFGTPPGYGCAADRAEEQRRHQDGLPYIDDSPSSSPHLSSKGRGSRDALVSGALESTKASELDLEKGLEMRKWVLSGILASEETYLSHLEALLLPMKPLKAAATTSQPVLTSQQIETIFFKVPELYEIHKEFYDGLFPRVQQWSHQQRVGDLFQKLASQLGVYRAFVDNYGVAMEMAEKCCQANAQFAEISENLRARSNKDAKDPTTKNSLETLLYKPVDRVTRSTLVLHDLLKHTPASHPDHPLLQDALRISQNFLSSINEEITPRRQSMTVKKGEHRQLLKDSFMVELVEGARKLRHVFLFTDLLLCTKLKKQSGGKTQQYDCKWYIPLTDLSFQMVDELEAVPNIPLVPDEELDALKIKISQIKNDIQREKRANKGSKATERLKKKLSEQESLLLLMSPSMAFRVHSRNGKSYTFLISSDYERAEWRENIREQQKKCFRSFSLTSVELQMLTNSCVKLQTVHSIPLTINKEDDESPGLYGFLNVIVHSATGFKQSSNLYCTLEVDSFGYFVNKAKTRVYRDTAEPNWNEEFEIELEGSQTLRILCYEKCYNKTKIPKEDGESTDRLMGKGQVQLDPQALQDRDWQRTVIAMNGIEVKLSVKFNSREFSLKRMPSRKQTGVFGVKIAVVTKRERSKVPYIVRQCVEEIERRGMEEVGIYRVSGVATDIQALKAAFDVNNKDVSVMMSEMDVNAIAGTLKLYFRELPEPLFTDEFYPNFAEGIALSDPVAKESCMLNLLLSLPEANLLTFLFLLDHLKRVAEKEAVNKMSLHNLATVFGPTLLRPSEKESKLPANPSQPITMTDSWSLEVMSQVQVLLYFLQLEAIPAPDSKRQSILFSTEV

[2] = Aqueous solubility of the compound; type: physicochemical; conditions: buffer
[3] = target: Bcr/Abl fusion protein (Homo sapiens) (UniProt P00519+P11274); test: Inhibition of BCR/ABL p210 autophosphorylation in human K562 cells at 0.2 to 10 uM after 2 hrs by Western blot analysis; type: cell-based
Sequence of Bcr/Abl fusion protein (Homo sapiens) (P00519 whole entry, looked up, the tested form may be a part): as the sequence (P00519 whole entry, the tested form may be a part) above
Sequence of Bcr/Abl fusion protein (Homo sapiens) (P11274 whole entry, looked up, the tested form may be a part): as the sequence (P11274 whole entry, further chain, the tested form may be a part) above
Summary of the method: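 Exponentially growing K562 cells were treated for 2 h with rising compound concentrations, diluted from 10 mM DMSO stocks via 1000× DMSO working stocks, or with DMSO vehicle. Lysates were run on 10% SDS–PAGE. Blots were probed sequentially for phospho-BCR-ABL and total BCR-ABL, detected with infrared-dye secondaries, and quantified by densitometry. The phospho signal was normalized to total, with % inhibition relative to vehicle.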

Bcr/Abl fusion protein [4] = target: T1, Bcr/Abl fusion protein; test: Inhibition of Bcr-Abl after 20 mins by autoradiography; type: protein assay
Summary of the method: (§1)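 Kinase reactions were started by adding 1 µg recombinant substrate with unlabelled and 32P-labelled ATP. They ran 20 min at 30 °C and were stopped with 2× Laemmli buffer, then boiled 2 min and resolved on 12% SDS–PAGE. Substrate phosphorylation bands on autoradiograms were quantified by densitometry and plotted against log drug concentration. IC50 came from sigmoidal variable-slope nonlinear regression.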

[5] = target: Tyrosine-protein kinase Lyn (Homo sapiens, UniProt P07948); test: Inhibition of GST-tagged recombinant LynB after 20 mins by autoradiography; summary of the method: as §1
Sequence of Tyrosine-protein kinase Lyn (P07948 whole entry): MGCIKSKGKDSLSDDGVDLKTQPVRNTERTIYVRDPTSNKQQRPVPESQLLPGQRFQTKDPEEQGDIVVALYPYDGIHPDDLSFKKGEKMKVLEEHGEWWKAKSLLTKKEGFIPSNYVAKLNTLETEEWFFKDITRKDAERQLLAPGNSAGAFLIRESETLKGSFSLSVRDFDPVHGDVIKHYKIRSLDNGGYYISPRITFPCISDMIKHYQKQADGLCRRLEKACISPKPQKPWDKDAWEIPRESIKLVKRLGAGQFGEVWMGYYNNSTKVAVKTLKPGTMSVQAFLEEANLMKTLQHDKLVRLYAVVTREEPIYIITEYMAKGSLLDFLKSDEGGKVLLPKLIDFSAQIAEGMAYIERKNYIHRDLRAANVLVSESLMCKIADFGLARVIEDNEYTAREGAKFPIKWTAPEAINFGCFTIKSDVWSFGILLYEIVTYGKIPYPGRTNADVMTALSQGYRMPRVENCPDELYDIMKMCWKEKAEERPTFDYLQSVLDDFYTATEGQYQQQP

[6] = target: Proto-oncogene tyrosine-protein kinase Src (Homo sapiens, UniProt P12931); test: Inhibition of GST-tagged recombinant Src after 20 mins by autoradiography; summary of the method: as §1
[7] = target: Receptor tyrosine-protein kinase erbB-2 (Homo sapiens, UniProt P04626); test: Inhibition of ErbB2 by immunoprecipitation assay
Sequence of Receptor tyrosine-protein kinase erbB-2 (P04626 whole entry): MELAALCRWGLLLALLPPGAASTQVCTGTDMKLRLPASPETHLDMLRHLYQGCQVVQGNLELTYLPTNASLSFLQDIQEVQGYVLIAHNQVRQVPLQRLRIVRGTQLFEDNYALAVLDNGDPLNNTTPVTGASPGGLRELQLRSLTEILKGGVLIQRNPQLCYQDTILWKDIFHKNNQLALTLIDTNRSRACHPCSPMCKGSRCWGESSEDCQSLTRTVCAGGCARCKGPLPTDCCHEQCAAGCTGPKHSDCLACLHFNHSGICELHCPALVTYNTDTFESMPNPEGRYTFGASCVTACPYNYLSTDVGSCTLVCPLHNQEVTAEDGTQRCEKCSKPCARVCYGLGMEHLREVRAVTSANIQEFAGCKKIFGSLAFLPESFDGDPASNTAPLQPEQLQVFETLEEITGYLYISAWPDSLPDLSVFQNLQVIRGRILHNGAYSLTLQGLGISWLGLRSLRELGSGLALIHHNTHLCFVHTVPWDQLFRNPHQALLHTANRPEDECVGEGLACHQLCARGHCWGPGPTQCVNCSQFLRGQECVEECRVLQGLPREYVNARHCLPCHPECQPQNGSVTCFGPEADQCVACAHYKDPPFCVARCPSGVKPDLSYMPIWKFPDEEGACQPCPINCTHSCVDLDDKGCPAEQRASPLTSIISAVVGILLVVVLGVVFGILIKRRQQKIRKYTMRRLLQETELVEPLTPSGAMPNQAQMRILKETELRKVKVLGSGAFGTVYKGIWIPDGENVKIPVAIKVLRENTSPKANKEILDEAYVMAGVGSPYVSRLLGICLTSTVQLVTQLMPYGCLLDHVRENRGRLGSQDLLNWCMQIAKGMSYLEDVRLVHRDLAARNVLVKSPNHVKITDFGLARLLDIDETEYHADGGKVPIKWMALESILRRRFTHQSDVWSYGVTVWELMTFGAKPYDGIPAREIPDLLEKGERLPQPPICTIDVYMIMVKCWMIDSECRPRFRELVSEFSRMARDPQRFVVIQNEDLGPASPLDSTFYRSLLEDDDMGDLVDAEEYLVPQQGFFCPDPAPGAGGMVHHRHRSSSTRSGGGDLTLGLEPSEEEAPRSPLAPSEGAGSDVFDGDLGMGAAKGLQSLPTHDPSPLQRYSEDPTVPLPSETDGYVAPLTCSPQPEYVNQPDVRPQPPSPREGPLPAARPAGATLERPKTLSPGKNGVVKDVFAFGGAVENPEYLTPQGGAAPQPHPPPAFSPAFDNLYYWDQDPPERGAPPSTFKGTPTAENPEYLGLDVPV

[8] = target: Epidermal growth factor receptor (Homo sapiens, UniProt P00533); test: Inhibition of EGFR by immunoprecipitation assay
[9] = target: Serine/threonine-protein kinase PLK1 (Homo sapiens, UniProt P53350); test: Inhibition of GST-tagged recombinant PLK1 after 20 mins by autoradiography; summary of the method: as §1
Sequence of Serine/threonine-protein kinase PLK1 (P53350 whole entry): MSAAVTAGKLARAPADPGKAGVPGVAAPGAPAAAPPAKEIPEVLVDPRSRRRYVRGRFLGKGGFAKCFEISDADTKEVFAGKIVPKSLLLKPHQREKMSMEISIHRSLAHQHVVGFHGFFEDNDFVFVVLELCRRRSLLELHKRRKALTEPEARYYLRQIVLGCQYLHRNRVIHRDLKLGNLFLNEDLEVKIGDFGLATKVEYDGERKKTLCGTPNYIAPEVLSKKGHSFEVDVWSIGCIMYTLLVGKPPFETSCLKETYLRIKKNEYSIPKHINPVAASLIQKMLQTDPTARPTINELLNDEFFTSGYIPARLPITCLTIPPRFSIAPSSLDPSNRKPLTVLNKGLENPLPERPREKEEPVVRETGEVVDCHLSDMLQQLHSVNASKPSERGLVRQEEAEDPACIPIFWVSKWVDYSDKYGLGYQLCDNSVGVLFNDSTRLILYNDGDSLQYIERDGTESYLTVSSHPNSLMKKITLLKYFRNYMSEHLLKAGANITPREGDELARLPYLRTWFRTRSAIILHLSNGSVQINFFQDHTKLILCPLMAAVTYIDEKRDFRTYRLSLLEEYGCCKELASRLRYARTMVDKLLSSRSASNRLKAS

[10] = target: Cyclin-dependent kinase 1 (Homo sapiens, UniProt P06493); test: Inhibition of GST-tagged recombinant CDK1 after 20 mins by autoradiography; summary of the method: as §1
[11] = Aqueous solubility of the compound

| SMILES | GI50 (K562) | IC50 (K562) | GI50 (DU-145) | IC50 (Bcr/Abl fusion protein [1]) | solubility [2] | inhibition [3] | IC50 (Bcr/Abl fusion protein [4]) | IC50 [5] | IC50 [6] | IC50 [7] | IC50 [8] | IC50 [9] | IC50 [10] | solubility [11] |
| --- | --- | --- | --- | --- | --- | --- | --- | --- | --- | --- | --- | --- | --- | --- |
| O=C(O)c1ccc(C(=O)/C(=C\c2ccc(F)c([N+](=O)[O-])c2)S(=O)(=O)Cc2ccc(Br)cc2)cc1 | – | 5 µM | – | > 20 µM | < 1000 µg/mL | – | – | – | – | – | – | – | – | – |
| O=C(O)c1ccc(C(=O)/C(=C\c2ccc(F)c([N+](=O)[O-])c2)SCc2ccc(Cl)cc2Cl)cc1 | < 1 µM | 0.4 µM | 1 µM | 2.5 µM | < 1000 µg/mL | – | – | – | – | – | – | – | – | – |
| CCN(CC)CCNC(=O)c1ccc(C(=O)/C(=C\c2ccc(F)c([N+](=O)[O-])c2)SCc2ccc(Br)cc2)cc1 | – | 0.5 µM | – | 0.5 µM | > 10000 µg/mL | – | – | – | – | – | – | – | – | > 10000 µg/mL |
| O=C(O)c1ccc(C(=O)/C(=C\c2ccc(Br)c([N+](=O)[O-])c2)SCc2ccc(Cl)cc2Cl)cc1 | < 1 µM | 0.6 µM | 1 µM | 2.5 µM | < 1000 µg/mL | – | – | – | – | – | – | – | – | – |
| O=C(/C(=C\c1ccc(F)c([N+](=O)[O-])c1)SCc1ccc(F)cc1)c1ccc(F)cc1 | < 1 µM | 0.6 µM | 1 µM | 2.5 µM | < 1000 µg/mL | – | – | – | – | – | – | – | – | – |
| O=C(/C(=C\c1ccc(F)c([N+](=O)[O-])c1)SCc1ccc(Br)cc1)c1ccc(C(=O)N2CCN(CCO)CC2)cc1 | < 0.25 µM | 0.5 µM | 0.75 µM | 0.5 µM | > 10000 µg/mL | Active | – | – | – | – | – | – | – | > 10000 µg/mL |
| O=C(O)c1ccc(C(=O)/C(=C\c2ccc(F)c([N+](=O)[O-])c2)SCc2ccccc2Cl)cc1 | 1 µM | 0.5 µM | 1 µM | 10 µM | < 1000 µg/mL | – | – | – | – | – | – | – | – | – |

The remaining lines, values ahead:

| GI50 (K562) | IC50 (K562) | GI50 (DU-145) | IC50 (Bcr/Abl fusion protein [1]) | solubility [2] | inhibition [3] | IC50 (Bcr/Abl fusion protein [4]) | IC50 [5] | IC50 [6] | IC50 [7] | IC50 [8] | IC50 [9] | IC50 [10] | solubility [11] | SMILES |
| --- | --- | --- | --- | --- | --- | --- | --- | --- | --- | --- | --- | --- | --- | --- |
| < 1 µM | 0.3 µM | 1 µM | 0.5 µM | < 1000 µg/mL | Active | 0.75 µM | 17 µM | 13.2 µM | > 10 µM | > 20 µM | > 50 µM | > 50 µM | – | O=C(O)c1ccc(C(=O)/C(=C\c2ccc(F)c([N+](=O)[O-])c2)SCc2ccc(Br)cc2)cc1 |
| < 1 µM | 0.5 µM | 1 µM | 2.5 µM | < 1000 µg/mL | – | – | – | – | – | – | – | – | – | O=C(O)c1ccc(C(=O)/C(=C\c2ccc(Cl)c([N+](=O)[O-])c2)SCc2ccc(F)cc2)cc1 |
| – | 75 µM | – | > 20 µM | < 1000 µg/mL | – | – | – | – | – | – | – | – | – | O=C(O)c1ccc(C(=O)/C(=C\c2ccc(F)c([N+](=O)[O-])c2)[S+]([O-])Cc2ccc(Br)cc2)cc1 (centres undefined) |
| < 1 µM | 0.6 µM | < 1 µM | 2.5 µM | < 1000 µg/mL | – | – | – | – | – | – | – | – | – | O=C(O)c1ccc(C(=O)/C(=C\c2ccc(Br)c([N+](=O)[O-])c2)SCc2ccc(Cl)cc2)cc1 |
| < 1 µM | 0.4 µM | 1 µM | 0.2 µM | < 1000 µg/mL | Active | – | – | – | – | – | – | – | – | O=C(O)c1ccc(C(=O)/C(=C\c2ccc(F)c([N+](=O)[O-])c2)SCc2ccc(C(F)(F)F)cc2)cc1 |
| < 1 µM | 0.9 µM | 1 µM | 10 µM | < 1000 µg/mL | – | – | – | – | – | – | – | – | – | O=C(O)c1ccc(C(=O)/C(=C\c2ccc(Br)c([N+](=O)[O-])c2)SCc2ccc(Br)cc2)cc1 |
| – | 5 µM | – | > 20 µM | < 1000 µg/mL | – | – | – | – | – | – | – | – | – | O=C(O)c1ccc(C(=O)/C(=C\c2ccc([N+](=O)[O-])c(F)c2)SCc2ccc(Br)cc2)cc1 |
| < 1 µM | 0.3 µM | 1 µM | 2.5 µM | < 1000 µg/mL | – | – | – | – | – | – | – | – | – | Cc1ccc(CS/C(=C/c2ccc(F)c([N+](=O)[O-])c2)C(=O)c2ccc(C(=O)O)cc2)cc1 |
| 1 µM | 0.7 µM | 0.5 µM | 10 µM | < 1000 µg/mL | – | – | – | – | – | – | – | – | – | O=C(O)c1ccc(C(=O)/C(=C\c2ccc(Cl)c([N+](=O)[O-])c2)SCc2ccc(Br)cc2)cc1 |
| 1 µM | 20 µM | 1 µM | > 20 µM | < 1000 µg/mL | – | – | – | – | – | – | – | – | – | COc1cc(/C=C(/SCc2ccc(Br)cc2)C(=O)c2ccc(C(=O)O)cc2)ccc1F |
